ChEMBL document CHEMBL3243935, “Analgesic and tranquilizing activity of 5,8-disubstituted 2-aminomethyl-3,4-dihydronaphthalenes” (J Med Chem, 1978)
Activity calls are given as the source filed them.

Experiments:
Mus musculus [1] = experiment: Analgesic activity in Swiss CD mouse assessed as elevation of response latency at 100 mg/kg, ip measured 2 hrs post treatment by tail flick method relative to control; format: functional; details: route intraperitoneal
Outline: (§1)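 Male mice, about 20 g, dosed ip in saline (solution or suspension). High-intensity heat was focused on the tail, and latency to a sudden tail flick was timed, with a 10-s cutoff. Tests ran at 0.5 and 2 h post-dose, with at least ten mice per dose. Percent control = mean latency ÷ mean control latency × 100; 200% was the lower bound of activity.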

Mus musculus [2] = experiment: Analgesic activity in Swiss CD mouse at 100 mg/kg, ip measured 2 hrs post treatment by hot-plate method relative to control; format: functional; details: route intraperitoneal
Outline: (§2)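 Male mice, about 20 g, dosed ip in saline. Each mouse was dropped into a glass cylinder on an aluminium plate held at 57 °C. Latency to the first flick of a hind foot was timed at 0.5 and 2 h post-dose, with a 10-s cutoff. At least ten mice per dose. Percent control = mean latency ÷ mean control latency × 100; 200% was the lower bound of activity.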

Mus musculus [3] = experiment: Analgesic activity in Swiss CD mouse at 100 mg/kg, ip measured 0.5 hr post treatment by hot-plate method relative to control; format: functional; details: route intraperitoneal; outline: as §2
Mus musculus [4] = experiment: Analgesic activity in Swiss CD mouse assessed as elevation of response latency at 100 mg/kg, ip measured 0.5 hr post treatment by tail flick method relative to control; format: functional; details: route intraperitoneal; outline: as §1
Mus musculus [5] = experiment: Analgesic activity in Swiss CD mouse at 32 mg/kg, ip measured 2 hrs post treatment by hot-plate method relative to control; format: functional; details: route intraperitoneal; outline: as §2
Mus musculus [6] = experiment: Analgesic activity in Swiss CD mouse assessed as elevation of response latency at 32 mg/kg, ip measured 2 hrs post treatment by tail flick method relative to control; format: functional; details: route intraperitoneal; outline: as §1
Mus musculus [7] = experiment: Analgesic activity in Swiss CD mouse at 32 mg/kg, ip measured 0.5 hr post treatment by hot-plate method relative to control; format: functional; details: route intraperitoneal; outline: as §2
[8] = Toxicity in ip dosed Swiss CD mouse measured 0.5 to 2 hrs post treatment; format: organism-based; details: in vivo
Mus musculus [9] = experiment: Analgesic activity in Swiss CD mouse assessed as elevation of response latency at 32 mg/kg, ip measured 0.5 hr post treatment by tail flick method relative to control; format: functional; details: route intraperitoneal; outline: as §1
Rattus norvegicus [10] = experiment: Analgesic activity in Sprague-Dawley CD rat at 32 mg/kg, ip measured 0.5 to 2 hrs post treatment by flinch-jump method relative to control; format: functional, organism-based; parameters: dose 32 mg/kg
Outline: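 Male rats, 200-300 g, dosed ip (saline solution or suspension). A single rising series of 1-s foot shocks was given just before and at 0.5 and 2 h after dosing. The minimum shock intensity (mA) evoking each behaviour was recorded. No response at the 2.2-mA level counted as activity. At least five rats per dose.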

Rattus norvegicus [11] = experiment: Neuroleptic activity in ip dosed Sprague-Dawley CD rat assessed as reversal of amphetamine-induced stereotypy compound administered 1hr prior challenge; format: functional
Outline: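 Rats dosed ip, then given amphetamine sulfate 5 mg/kg 1 h later. The ED50 is the dose that reverses the amphetamine-induced stereotypy.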

Row | SMILES | Activity (Mus musculus [1]) | Activity (Mus musculus [2]) | Activity (Mus musculus [3]) | Activity (Mus musculus [4]) | Activity (Mus musculus [5]) | Activity (Mus musculus [6]) | Activity (Mus musculus [7]) | LD50 [8] | Activity (Mus musculus [9]) | Activity (Rattus norvegicus [10]) | ED50 (Rattus norvegicus [11])
1 | COc1ccc2c(c1)CCC(CN1CCCC1)=C2.Cl | 92% | 103% | 96% | 92% |  |  |  |  |  |  | 
2 | COc1ccc(Cl)c2c1CCC(CN1CCN(S(N)(=O)=O)CC1)=C2.Cl | 88% | 109% | 123% | 104% |  |  |  |  |  |  | 
3 | COc1ccc2c(c1)C=C(CN1CCCC1)CC2 | 129% | 98% | 114% | 149% |  |  |  |  |  |  | 
4 | COc1ccc(Cl)c2c1CCC(CN1CCC(C(=O)N3CCOCC3)CC1)=C2.Cl | 133% | 95% | 107% | 162% |  |  |  |  |  |  | 
5 | COc1ccc(Cl)c2c1CCC(CN1CCN(CCO)CC1)=C2 | 191% | 236% | 249% | 187% |  |  |  |  |  |  | 
6 | C=CCN1CCN(CC2=Cc3c(Cl)ccc(OC)c3CC2)CC1.Cl | 137% | 127% | 164% | 159% |  |  |  |  |  |  | 
7 | Cc1cc(C)c2c(c1)C=C(CN1CCCC1)CC2.Cl |  |  |  |  | 120% | 126% | 126% | 32 mg/kg | 124% |  | 
8 | COc1ccc(Cl)c2c1CCC(CN1CCN(c3cccc(C(F)(F)F)c3)CC1)=C2.O | 118% | 149% | 167% | 119% |  |  |  |  |  |  | 
9 | COc1ccc(Cl)c2c1CCC(CNCC1CC1)=C2.Cl | 162% | 171% | 224% | 203% |  |  |  |  |  |  | 
10 | COc1ccc(Cl)c2c1CCC(CN1CCC(c3ccccc3)CC1)=C2.O | 106% | 171% | 233% | 109% |  |  |  |  |  |  | 
11 | CCOC(=O)N1CCN(CC2=Cc3c(Cl)ccc(OC)c3CC2)CC1.Cl | 199% | 233% | 274% | 223% |  |  |  |  |  |  | 
12 | COc1ccc(Cl)c2c1CCC(CN1CCC(C(C)=O)(c3ccccc3)CC1)=C2.Cl | 122% | 124% | 143% | 134% |  |  |  |  |  |  | 
13 | COc1ccc(OC)c2c1C=C(CN1CCCC1)CC2.Cl |  |  |  |  | 132% | 99% | 177% | 32 mg/kg | 111% |  | 
14 | COc1ccc(Cl)c2c1CCC(CN1CCN(c3ccc(Cl)cc3)CC1)=C2 | 159% | 160% | 202% | 184% |  |  |  |  |  |  | 
15 | COc1ccc(N2CCN(CC3=Cc4c(Cl)ccc(OC)c4CC3)CC2)cc1 | 123% | 120% | 129% | 131% |  |  |  |  |  |  | 
16 | COc1ccc(C)c2c1CCC(CN1CCCC1)=C2.Cl |  |  |  |  | 145% | 135% | 177% | 32 mg/kg | 177% |  | 
17 | COc1ccc(Cl)c2c1CCC(CN1CCC(O)(c3ccccc3)CC1)=C2.Cl | 158% | 175% | 249% | 196% |  |  |  |  |  |  | 
18 | CCN(CC)C(=O)C1CCCN(CC2=Cc3c(Cl)ccc(OC)c3CC2)C1.Cl.O (stereo unspecified) | 214% | 175% | 107% | 250% |  |  |  |  |  | inactive | 

Row | SMILES | Activity (Mus musculus [1]) | Activity (Mus musculus [2]) | Activity (Mus musculus [3]) | Activity (Mus musculus [4]) | Activity (Mus musculus [5]) | Activity (Mus musculus [6]) | Activity (Mus musculus [7]) | LD50 [8] | Activity (Mus musculus [9]) | Activity (Rattus norvegicus [10]) | ED50 (Rattus norvegicus [11])
19 | COc1ccc(Cl)c2c1CCC(CN1CCC(C(=O)N3CCCCC3)CC1)=C2.Cl.O | 149% | 124% | 170% | 235% |  |  |  |  |  |  | 
20 | CCC(=O)OC1CCN(CC2=Cc3c(Cl)ccc(OC)c3CC2)CC1.Cl | 179% | 101% | 95% | 237% |  |  |  |  |  |  | 
21 | CNC(=O)C1CCN(CC2=Cc3c(Cl)ccc(OC)c3CC2)CC1.Cl.O | 166% | 167% | 221% | 208% |  |  |  |  |  |  | 
22 | COc1ccc(Cl)c2c1CCC(CN1CCC(C(=O)NC3CCCCC3)CC1)=C2 | 154% | 95% | 107% | 219% |  |  |  |  |  |  | 
23 | CNCC1=Cc2c(Cl)ccc(OC)c2CC1.Cl |  |  |  |  | 120% | 127% | 139% | 32 mg/kg | 163% |  | 
24 | Br.COc1cccc2c1CCC(CN1CCCC1)=C2 |  |  |  |  | 103% | 90% | 129% | 32 mg/kg | 80% |  | 
25 | C=CCNCC1=Cc2c(Cl)ccc(OC)c2CC1.Cl | 108% | 115% | 158% | 131% |  |  |  |  |  |  | 
26 | COc1ccc(Cl)c2c1CCC(CN1CCC(O)CC1)=C2.Cl | 180% | 142% | 174% | 239% |  |  |  |  |  |  | 
27 | COc1ccc(Cl)c2c1CCC(CN1CCN(C)CC1)=C2 | 137% | 218% | 274% | 198% |  |  |  |  |  |  | 
28 | COc1ccc(Cl)c2c1CCC(CN1CCCCC1)=C2.Cl | 167% | 127% | 155% | 212% |  |  |  |  |  |  | 
29 | COc1ccc(F)c2c1CCC(CN1CCCC1)=C2.Cl |  |  |  |  | 149% | 141% | 183% | 32 mg/kg | 170% |  | 
30 | CCC(=O)O[C@](Cc1ccccc1)(c1ccccc1)[C@H](C)CN(C)C [PROPOXYPHENE] | 146% | 138% | 139% | 169% |  |  |  |  |  |  | 
31 | COc1ccc(Cl)c2c1CCC(CN1CCCC(C(N)=O)C1)=C2.Cl (stereo unspecified) | 106% | 170% | 197% | 91% |  |  |  |  |  | inactive | 
32 | COc1ccc(Cl)c2c1CCC(CN1CCC(C)CC1)=C2.Cl |  |  |  |  | 135% | 115% | 158% | 32 mg/kg | 128% |  | 
33 | COc1cc2c(cc1OC)CCC(CN1CCCC1)=C2.Cl | 95% | 135% | 173% | 101% |  |  |  |  |  |  | 
34 | CN1CCN(CC/C=C2/c3ccccc3Sc3ccc(S(=O)(=O)N(C)C)cc32)CC1 [THIOTHIXENE] |  |  |  |  |  |  |  |  |  |  | 0.32 mg/kg
35 | COc1ccc(Cl)c2c1CCC(CN1CCC(O)(c3ccc(Cl)cc3)CC1)=C2.O=S(=O)(O)O | 123% | 102% | 177% | 162% |  |  |  |  |  |  | 
